dFosB activator: activators of delta FosB homodimer, primary screen, biochemical, fluorescence polarization, TAMRA-CDK5 oligo, single point. Protein FosB (Mus musculus), P13346. purified delta FosB; percent of positive-control signal above neutral wells. activation, % at 25 µM. 340,000 compounds, 0.99% hits;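 active = mean activation above about 17%, with every replicate also reaching it, limit read from the data, passing the limit was not always enough; inconclusive = only one of the two conditions met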
Cneo AK release: Cryptococcus neoformans cell lysis inducers, primary screen, AK release luminescence, single concentration; C. neoformans lysis, adenylate kinase release luminescence, 4 h; normalised: neutral wells 0, clomiphene wells 100; lysis activity, % at 15 µM; 360,000 compounds, 0.2% hits;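 active = mean lysis activity across replicates of at least 80%, whatever share of replicates individually reach that level; inactive = mean lysis activity below 80%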
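read-out = cell lysis signal | test system = log-phase Cryptococcus neoformans yeast cells | input = cells at 5 × 10^6 per mL | medium = fresh YPD growth medium | signal = luminescent adenylate kinase detection reagent | timing = 4 h at 37 °C static, read 1 h later | dosing = single dose | controls = Clomiphene as positive lysis control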
GSIS activator: GLuc luminescence reporter in INS-1E cells, primary screen for activators of glucose-dependent secretion of insulin; INS-1E GLuc reporter insulin secretion, 2-3 h; 370,000 compounds, 0.61% hits; AID 743287, 2014; activation, % at 16.6 µM;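 active = lowest replicate activation of at least 40%, so every replicate reaches that level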;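 note: 0% = median of neutral control wells and 100% = median of IBMX positive control wells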
miR122 inh: miR-122 Renilla sensor signal increase in Huh7, primary screen, miR-122 inhibitor project, cell-based, single point, plate reader | Huh7 miR-122 Renilla luciferase sensor, 48 h; neutral wells = 0, positive control = 100 | 340,000 compounds, 0.3% hits | activation (reporter increase), % at 12.5 µM;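 active = mean replicate activation score at least 90 and every replicate individually at or above 90; inconclusive = only one of the two criteria met; inactive = neither criterion met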;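 note: higher luciferase means less miR-122 activity so hits act as miR-122 inhibitors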
HIV Env fusion: inhibitors of HIV-1 Env-driven cell-cell fusion, primary screen, HeLa-JRFL effector, CEM21 target cells, luciferase; inhibition, % at 12.3 µM; 360,000 compounds, 1.1% hits; AID 651610, 2012;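 active = mean replicate inhibition score of at least 50 and every replicate individually at or above 50; inconclusive = only one of the two criteria met; inactive = mean below 50 and not all replicates reaching 50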;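 note: 0% = plate neutral controls and 100% = maraviroc near 300 nM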
Rtt109 Vps75: inhibitors of C. albicans Rtt109/Vps75 HAT, primary screen, biochemical, ThioGlo CoA-SH fluorescence, plate reader | Histone acetyltransferase RTT109 (Candida albicans (strain SC5314 / ATCC MYA-2876)), … | purified Rtt109/Vps75, 4 h | inhibition, % at 34.9 µM | 330,000 compounds, 0.16% hits | AID 540336, 2011;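 active = inhibition of at least 50% in every replicate; inconclusive = best replicate reaches 50% inhibition but some replicates fall short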
Target sequence (Q5AAJ8 whole entry, looked up): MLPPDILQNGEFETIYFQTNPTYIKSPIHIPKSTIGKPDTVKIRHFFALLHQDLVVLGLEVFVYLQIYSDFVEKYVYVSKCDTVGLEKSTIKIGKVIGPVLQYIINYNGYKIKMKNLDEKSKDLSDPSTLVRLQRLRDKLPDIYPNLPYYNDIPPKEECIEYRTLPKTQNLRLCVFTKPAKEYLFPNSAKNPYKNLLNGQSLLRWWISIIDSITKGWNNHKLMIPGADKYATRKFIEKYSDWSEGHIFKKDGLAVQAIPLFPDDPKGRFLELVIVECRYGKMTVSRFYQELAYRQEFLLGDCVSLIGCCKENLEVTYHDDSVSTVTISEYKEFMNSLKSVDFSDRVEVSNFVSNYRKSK
Starred values were filed as active, the others as inactive; [ ] = dose if it differs, or a comment. Most compounds without a hit are left out; they make up all but 2.4% or so of the library.

Results for CCOC(=O)Oc1c(OC)cc(C(=O)O[C@@H]2C[C@@H]3CN4CCc5c([nH]c6cc(OC)ccc56)[C@H]4C[C@@H]3[C@H](C(=O)OC)[C@H]2OC)cc1OC ?
dFosB activator: 29*; Cneo AK release: -2; miR122 inh: -4; HIV Env fusion: -115; Rtt109 Vps75: -5

What do the screens show for `Cc1ccc(S(=O)(=O)Nc2ccc3c(c2)C(=O)N([C@@H](C)CO)C[C@H](C)[C@@H](CN(C)C(=O)Nc2ccc(C(F)(F)F)cc2)OCCCC[C@H](C)O3)cc1`?
Cneo AK release: -2; GSIS activator: 23; miR122 inh: 5[16.7 µM]; HIV Env fusion: 69*[16.7 µM]

Results for C=CCn1c(SCc2csc(-c3ccc(Cl)cc3)n2)nnc1-c1ccccc1OC ?
dFosB activator: 2; GSIS activator: -50; HIV Env fusion: 56*; Rtt109 Vps75: -9

Results for CC(OC(=O)c1ccc2c(c1)NC(=O)CS2)C(=O)c1ccc(F)cc1 (stereo not given) ?
dFosB activator: -10; Cneo AK release: 0; GSIS activator: -51; miR122 inh: -3; HIV Env fusion: 59*; Rtt109 Vps75: 2

How did O=C(Nc1ccc(NC(=O)c2cccc([N+](=O)[O-])c2)cc1)c1cccc([N+](=O)[O-])c1 do in these assays?
dFosB activator: 2; Cneo AK release: -1; GSIS activator: 3; miR122 inh: -5; HIV Env fusion: 15; Rtt109 Vps75: 2

How did CC(C)C(=O)Nc1ccc2c(c1)C(=O)N(C)[C@@H]1CC[C@H](CC(=O)NCc3ccccc3F)O[C@@H]1CO2 do in these assays?
Cneo AK release: -1; GSIS activator: -6; miR122 inh: -23[16.7 µM]; HIV Env fusion: -10[16.7 µM]

What do the screens show for `COCC(=O)N1[C@@H](CO)[C@H](c2ccc(-c3ccccc3)cc2)C12CN(C(C)=O)C2`?
GSIS activator: 1

How did CC(C)(C)N1C(=O)[C@H]2[C@@H](c3ccc(Br)cc3)N3C(=O)N(c4ccccc4)C(=O)[C@@]3(C)[C@H]2C1=O do in these assays?
dFosB activator: -10; Cneo AK release: 1; GSIS activator: -25; miR122 inh: 1; HIV Env fusion: 104*; Rtt109 Vps75: 26

Results for COc1ccc(CC(N)c2csc(NC(=O)Nc3ccccc3Cc3ccccc3)n2)cc1 (stereo not given) ?
Cneo AK release: 0; GSIS activator: -17; miR122 inh: 7; HIV Env fusion: 98*

How did Cc1ccc(S(=O)(=O)N(C)C[C@@H]2Oc3ncc(Br)cc3C(=O)N([C@@H](C)CO)C[C@@H]2C)cc1 do in these assays?
Cneo AK release: 2; GSIS activator: -4; miR122 inh: 3[16.7 µM]; HIV Env fusion: 58*[16.7 µM]

How did C[C@@H]1CN([C@H](C)CO)C(=O)c2cccc(NC(=O)CCCCCC(=O)Nc3ccccc3N)c2O[C@@H]1CN(C)Cc1ccc(Cl)c(Cl)c1 do in these assays?
GSIS activator: 4

How did COc1ccc2c3c(n(C)c2c1)[C@H](CO)N(C(=O)C1CC1)CC31CCN(Cc2cccc(F)c2)CC1 do in these assays?
GSIS activator: -7

How did c1cc2ccc3ccc(CN4CCOCC4)c4ccc(c1)c2c34 do in these assays?
dFosB activator: 31*; Cneo AK release: -1; GSIS activator: 0; miR122 inh: 6; HIV Env fusion: -37; Rtt109 Vps75: 3

What do the screens show for `Cc1noc(C)c1S(=O)(=O)N(C)C[C@@H]1Oc2c(NC(=O)C3CCCCC3)cccc2C(=O)N([C@H](C)CO)C[C@@H]1C`?
Cneo AK release: -12; GSIS activator: 9; miR122 inh: 197*[16.7 µM]

How did Cc1cc2nc(-c3ccc(Cl)cc3)c(Cc3ccsc3)n2c(C)c1Br do in these assays?
GSIS activator: 100*; HIV Env fusion: -7

Results for Nc1nc(=O)n(C2OC(CO)C(O)C2O)cc1F (stereo not given) ?
Cneo AK release: 1; miR122 inh: -4; HIV Env fusion: 62*

Results for C[C@@H]1CN([C@H](C)CO)C(=O)c2cc(C#Cc3ccncc3)cnc2O[C@@H]1CN(C)S(=O)(=O)c1ccccc1F ?
Cneo AK release: 51; GSIS activator: 10; miR122 inh: -7[16.7 µM]; HIV Env fusion: 60*[16.7 µM]

How did O=C(Cn1nnc(-c2ccc(Cl)cc2)n1)N1CCN(C(=O)c2ccco2)CC1 do in these assays?
dFosB activator: -16; Cneo AK release: -2; GSIS activator: 0; HIV Env fusion: -15; Rtt109 Vps75: -1

How did CCCN(C)C[C@H]1OCCCC[C@@H](C)Oc2ccc(NC(=O)NC(C)C)cc2C(=O)N([C@@H](C)CO)C[C@H]1C do in these assays?
Cneo AK release: 92*; GSIS activator: 27; miR122 inh: -7[16.7 µM]; HIV Env fusion: 8[16.7 µM]

Results for N#CCc1nn(-c2ccc(Cl)cc2)c(N)c1C#N ?
dFosB activator: -1; Cneo AK release: -7; GSIS activator: -3; miR122 inh: 2; Rtt109 Vps75: -2

How did C=CCNc1nc2c(c(=O)n(C)c(=O)n2C)n1CCCCCC do in these assays?
dFosB activator: -6; Cneo AK release: -2; miR122 inh: -22; HIV Env fusion: 92*

How did CCOC(=O)Cn1c(S(=O)(=O)Cc2cccc(F)c2)nc(-c2ccccc2)c1-c1ccccc1 do in these assays?
dFosB activator: -6; Cneo AK release: -3; GSIS activator: -2; miR122 inh: -7; HIV Env fusion: 87*; Rtt109 Vps75: 8

Results for COc1ccc(C[C@H]2CCn3cc(nn3)COCCNC2=O)cc1 ?
GSIS activator: 9

What do the screens show for `CCC1CCC(C(=O)NC(C(=O)NCCc2ccc(S(N)(=O)=O)cc2)C(C)C)CC1` (stereo not given)?
dFosB activator: 73*; Cneo AK release: -1; GSIS activator: -1; miR122 inh: 1; HIV Env fusion: -22

Assay outcomes: PubChem, Broad Institute
